From ChEMBL document CHEMBL1123691, “Multisubstrate inhibitors of dopamine beta-hydroxylase. 2. Structure-activity relationships at the phenethylamine binding site” (J Med Chem, 1987)
Each block holds one compound with its values, some of them ahead of it.

Tests used:
[1] = target: T1, Dopamine beta-hydroxylase (Bos taurus, UniProt P15101)
T1 sequence (P15101 whole entry): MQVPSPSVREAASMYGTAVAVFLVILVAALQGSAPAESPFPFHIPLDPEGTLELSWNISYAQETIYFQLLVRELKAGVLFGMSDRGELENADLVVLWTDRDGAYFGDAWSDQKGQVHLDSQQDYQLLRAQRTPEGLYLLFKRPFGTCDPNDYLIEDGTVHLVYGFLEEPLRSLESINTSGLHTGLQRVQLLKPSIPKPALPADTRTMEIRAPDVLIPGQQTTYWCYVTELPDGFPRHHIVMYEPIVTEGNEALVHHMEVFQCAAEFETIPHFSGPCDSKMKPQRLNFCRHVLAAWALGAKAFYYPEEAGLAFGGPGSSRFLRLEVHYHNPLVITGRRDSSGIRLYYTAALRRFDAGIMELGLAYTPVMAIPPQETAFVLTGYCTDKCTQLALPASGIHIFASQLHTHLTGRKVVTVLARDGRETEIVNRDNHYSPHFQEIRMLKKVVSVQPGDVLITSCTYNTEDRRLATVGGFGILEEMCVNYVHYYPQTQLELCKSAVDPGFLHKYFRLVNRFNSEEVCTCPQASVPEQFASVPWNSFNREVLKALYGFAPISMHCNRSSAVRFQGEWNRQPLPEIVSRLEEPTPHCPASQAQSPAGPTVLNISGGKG

[2] = target: T2, Dopamine beta-hydroxylase (Bos taurus) (UniProt P15101); assay: Percent inhibition against bovine Dopamine beta hydroxylase (DBH) at 10E-4 M
T2 sequence (whole entry): T1 sequence (P15101 whole entry)
Summary of the method: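 DBH activity measured in the presence of 10^-4 M compound; result expressed as percent inhibition.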

[3] = target: T1, Dopamine beta-hydroxylase; assay: Inhibitory Concentration against bovine Dopamine beta hydroxylase (DBH); Range is between (7-38).
[4] = Partition coefficient (logP); assay type: physicochemical; details: octanol/water
Summary of the method: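 Octanol/pH 7.4 phosphate buffer partitioning at four concentrations, with UV assay of each phase. D taken at infinite dilution by linear regression. pKa by titration in 2:1 MeOH-H2O.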

[5] = target: T2, Dopamine beta-hydroxylase (Bos taurus); assay: Inhibitor dissociation constant vs. tyramine substrate against Dopamine beta hydroxylase at pH 4.5.
Summary of the method: (§1)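 Homogeneous purified DBH with specific activity 25-42 units/mg, with tyramine as the varied substrate. The pH 4.5 condition is predominantly ordered: phenethylamine binds before oxygen. The pH 6.6 condition is random. Kis is from standard competitive/noncompetitive kinetic fits, reported as mean ± SEM.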

[6] = target: T1, Dopamine beta-hydroxylase; assay: Inhibitory Concentration against bovine Dopamine beta hydroxylase (DBH); Range is between (0.060-0.0877).
[7] = target: T2, Dopamine beta-hydroxylase (Bos taurus); assay: Inhibitor dissociation constant vs. tyramine substrate against Dopamine beta hydroxylase at pH 6.6
Summary of the method: as §1

[8] = system: Rattus norvegicus; assay: Mean arterial blood pressure at 4 hr post drug at ip dose of 50 mg/kg for the indicated number of SHR (spontaneous hypertensive rats) relative to blood pressure before dosing; assay type: functional; details: route intraperitoneal
Summary of the method: (§2)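 Male Okamoto-Aoki SHR, 16–18 weeks, 275-310 g. Femoral artery cannulated under methohexital (10 mg/kg iv), with 2 h recovery, unrestrained. Drug given ip in 20% DMF or po as suspension in 5% PEG 400/1% methocel. BP recorded every 0.5 h for 5–6 h. Mean arterial BP change at 4 h versus predose; mean ± SEM, n rats; vehicle controls run in parallel.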

[9] = system: Rattus norvegicus; assay: Change in DA/NE (Dopamine/Norepinephrine) ratio after oral dosing (50 mg/kg); assay type: functional
Summary of the method: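 Adult male Okamoto-Aoki SHR given vehicle (5% PEG 400, 1% methocel) or suspended drug orally, two doses 18 h apart. Mesenteric arteries taken 2 h after second dose and homogenized in 0.4 M HClO4 with Na2S2O5 and EDTA at 0 °C. Supernatant incubated 60 min at 37 °C with rat liver COMT and [methyl-3H]-S-adenosylmethionine, pH 9.6 Tris; DA and NE measured.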

[10] = target: T2, Dopamine beta-hydroxylase (Bos taurus); assay: Inhibitor dissociation constant vs. tyramine substrate against Dopamine beta hydroxylase at pH 6.0
Summary of the method: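 Purified homogeneous DBH, specific activity 25-42 units/mg, assayed at pH 6.0 with tyramine as the varied substrate. Kis taken as slope inhibition constant from Cleland COMP/NONCOMP fits; mean ± SEM.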

[11] = system: Rattus norvegicus; assay: Mean arterial blood pressure at 4 hr post drug at ip dose of 100 mg/kg for the indicated number of SHR (spontaneous hypertensive rats) relative to blood pressure before dosing; assay type: functional; details: route intraperitoneal
Summary of the method: as §2

[12] = target: T1, Dopamine beta-hydroxylase; remark: listed apart in the source
[13] = target: T1, Dopamine beta-hydroxylase; assay: Inhibitory Concentration against bovine Dopamine beta hydroxylase (DBH); Range is between (4.9-6.5)
[14] = target: T1, Dopamine beta-hydroxylase; remark: listed apart in the source
[15] = target: T1, Dopamine beta-hydroxylase; remark: listed apart in the source
[16] = target: T1, Dopamine beta-hydroxylase; remark: listed apart in the source
[17] = system: Rattus norvegicus; assay: Mean arterial blood pressure at 4 hr post drug at po dose of 50 mg/kg for the indicated number of SHR (spontaneous hypertensive rats) relative to blood pressure before dosing (expt. no. 12); assay type: functional
Summary of the method: as §2

[18] = system: Rattus norvegicus; assay: Mean arterial blood pressure at 4 hr post drug at po dose of 50 mg/kg for the indicated number of SHR (spontaneous hypertensive rats) relative to blood pressure before dosing (expt. no. 13); assay type: functional; details: dose 100 mg/kg, in the assay text read “100 mg/kg” for “50 mg/kg”
Summary of the method: as §2

[19] = target: T1, Dopamine beta-hydroxylase; remark: listed apart in the source
[20] = target: T1, Dopamine beta-hydroxylase; remark: listed apart in the source
[21] = target: T1, Dopamine beta-hydroxylase; remark: listed apart in the source
[22] = target: T1, Dopamine beta-hydroxylase; remark: listed apart in the source
[23] = target: T1, Dopamine beta-hydroxylase; remark: listed apart in the source
[24] = target: T1, Dopamine beta-hydroxylase; remark: listed apart in the source
[25] = target: T1, Dopamine beta-hydroxylase; assay: […] against bovine Dopamine beta hydroxylase […]; Range is between (1.8-2.6).
[26] = target: T1, Dopamine beta-hydroxylase; assay: […] against bovine Dopamine beta hydroxylase […]; Range is between (4.2-5.3).
[27] = target: T1, Dopamine beta-hydroxylase; remark: listed apart in the source
[28] = target: T1, Dopamine beta-hydroxylase; assay: Inhibitory Concentration against bovine Dopamine beta hydroxylase (DBH); Range is between (36-102)
[29] = target: T1, Dopamine beta-hydroxylase; assay: Inhibitory Concentration against bovine Dopamine beta hydroxylase (DBH); Range is between (56-72).
[30] = target: T1, Dopamine beta-hydroxylase; remark: listed apart in the source
[31] = target: T1, Dopamine beta-hydroxylase; assay: Inhibitory Concentration against bovine Dopamine beta hydroxylase (DBH); Range is between (10-14).
[32] = target: T1, Dopamine beta-hydroxylase; assay: Inhibitory Concentration against bovine Dopamine beta hydroxylase (DBH); Range is between (21-37).
[33] = target: T1, Dopamine beta-hydroxylase; remark: listed apart in the source
[34] = target: T1, Dopamine beta-hydroxylase; remark: listed apart in the source
[35] = target: T1, Dopamine beta-hydroxylase; remark: listed apart in the source
[36] = target: T1, Dopamine beta-hydroxylase; remark: listed apart in the source
[37] = target: T1, Dopamine beta-hydroxylase; remark: listed apart in the source
[38] = target: T1, Dopamine beta-hydroxylase; assay: Inhibitory Concentration against bovine Dopamine beta hydroxylase (DBH); Range is between (23-41).
[39] = target: T1, Dopamine beta-hydroxylase; remark: listed apart in the source
[40] = target: T1, Dopamine beta-hydroxylase; assay: Inhibitory Concentration against bovine Dopamine beta hydroxylase (DBH); Range is between (1.7-2.4)

Compound: Fc1ccc(Cn2cc[nH]c2=S)cc1
- IC50 [1]: 47 µM

Compound: S=c1[nH]ccn1Cc1ccc(Cl)cc1Cl
- IC50 [3]: 17 µM

Compound: Oc1c(F)cc(Cn2cc[nH]c2=S)cc1F
- logP [4]: 1.08
- Kis [5]: 0.0057 µM
- IC50 [6]: 74 nM
- Kis [7]: 0.039 µM
- Decrease [8]: 36 mmHg
- Increase [9]: 165%

Compound: Fc1cccc(Cn2cc[nH]c2=S)c1
- logP [4]: 1.7
- Kis [5]: 0.108 µM
- IC50 [13]: 5.6 µM
- Increase [9]: 364%

Compound: COc1ccc(Cn2cc[nH]c2=S)cc1[N+](=O)[O-]
- IC50 [14]: 359 µM

Compound: S=c1[nH]ccn1Cc1c(Cl)cc(Cl)cc1Cl
- IC50 [15]: 102 µM

Compound: Fc1cc(F)cc(Cn2cc[nH]c2=S)c1
- logP [4]: 1.98
- Kis [5]: 0.041 µM
- Decrease [8]: 50 mmHg
- Decrease [17]: 22 mmHg
- Decrease [18]: 28 mmHg
- Increase [9]: 407%

Compound: OCc1ccc(Cn2ccnc2S)cc1
- inhibition [2]: 6%

Compound: COc1ccc(Cn2ccnc2S)cc1S(N)(=O)=O
- inhibition [2]: 7%

Compound: FC(F)(F)c1ccc(Cn2cc[nH]c2=S)cc1
- inhibition [2]: 25%
- Kis [10]: 9.04 µM

Compound: COc1c(Cl)cc(Cn2cc[nH]c2=S)cc1Cl
- IC50 [20]: 47 µM

Compound: Oc1ccc(Cn2cc[nH]c2=S)cc1F
- logP [4]: 1.12
- Decrease [11]: 32 mmHg
- Increase [9]: 78%
- IC50 [24]: 1500 nM

Compound: COc1c(F)cc(Cn2cc[nH]c2=S)cc1F
- IC50 [27]: 36 µM

Compound: Cc1ccc(Cn2cc[nH]c2=S)cc1
- inhibition [2]: 34%
- Kis [10]: 9.77 µM

Compound: Oc1c(F)c(F)c(Cn2cc[nH]c2=S)c(F)c1F
- IC50 [29]: 62 µM

Compound: COc1ccc(Cn2cc[nH]c2=S)cc1C(F)(F)F
- inhibition [2]: 29%

Compound: COc1cccc(Cn2cc[nH]c2=S)c1
- IC50 [34]: 157 µM

Compound: COc1ccc(Cn2cc[nH]c2=S)cc1F
- inhibition [2]: 67%

Compound: O=[N+]([O-])c1cc(Cn2cc[nH]c2=S)ccc1O
- IC50 [38]: 31 µM

Compound: Oc1ccc(Cn2cc[nH]c2=S)cc1O
- IC50 [39]: 2200 nM

Compound: Oc1ccc(Cn2cc[nH]c2=S)cc1
- logP [4]: 1.02
- Decrease [8]: 22 mmHg
- Increase [9]: 92%

Compound: Oc1ccc(Cn2cc[nH]c2=S)cc1Cl
- IC50 [40]: 2000 nM

The next lines start with results.

- inhibition [2]: 14%
Compound: S=c1[nH]ccn1Cc1ccccc1Cl

- inhibition [2]: 43%
- Kis [10]: 3.42 µM
Compound: S=c1[nH]ccn1Cc1ccc(Br)cc1

- inhibition [2]: 32%
Compound: COc1cc(Cl)c(Cn2cc[nH]c2=S)c(Cl)c1

- IC50 [12]: 680 nM
Compound: Oc1c(Cl)cc(Cn2cc[nH]c2=S)cc1Cl
- Decrease [11]: 28 mmHg
- Increase [9]: 12%

- inhibition [2]: 15%
Compound: Cc1ccccc1Cn1cc[nH]c1=S

- inhibition [2]: 72%
Compound: COc1ccc(Cn2cc[nH]c2=S)cc1C

- IC50 [16]: 12 µM
Compound: Oc1ccc(Cn2cc[nH]c2=S)cc1Br

- IC50 [19]: 148 µM
Compound: Oc1cccc(Cn2cc[nH]c2=S)c1

- logP [4]: 1.78
- IC50 [21]: 2400 nM
Compound: S=c1[nH]ccn1Cc1cc(Cl)cc(Cl)c1
- Increase [9]: 197%

- IC50 [22]: 96 µM
Compound: S=c1[nH]ccn1Cc1ccc(Cl)cc1

- IC50 [23]: 580 µM
Compound: Oc1ccccc1Cn1cc[nH]c1=S

- IC50 [25]: 2100 nM
Compound: S=c1[nH]ccn1CCCc1cc(Cl)cc(Cl)c1

- inhibition [2]: 5%
Compound: Cc1cccc(C)c1Cn1cc[nH]c1=S

- inhibition [2]: 1%
Compound: O=C(O)c1ccc(Cn2ccnc2S)cc1

- inhibition [2]: 60%
Compound: COc1ccc(Cn2cc[nH]c2=S)cc1Br

- IC50 [26]: 4.7 µM
Compound: Fc1cc(F)cc(CCCn2cc[nH]c2=S)c1

- inhibition [2]: 68%
Compound: COc1ccccc1Cn1cc[nH]c1=S

- IC50 [28]: 75 µM
Compound: Oc1cc(Cl)c(Cn2cc[nH]c2=S)c(Cl)c1

- IC50 [30]: 49 µM
Compound: Cc1cc(Cn2cc[nH]c2=S)ccc1O

- IC50 [31]: 12 µM
Compound: S=c1[nH]ccn1Cc1cccc(Cl)c1

- Kis [10]: 0.83 µM
Compound: S=c1[nH]ccn1Cc1ccccc1

- IC50 [32]: 28 µM
Compound: S=c1[nH]ccn1Cc1ccc(Cl)c(Cl)c1

- IC50 [33]: 52 µM
Compound: S=c1[nH]ccn1Cc1cccc(Cl)c1Cl

- inhibition [2]: 7%
Compound: S=c1[nH]ccn1Cc1c(Cl)cccc1Cl

- IC50 [35]: 53 µM
Compound: O=[N+]([O-])c1ccc(Cn2cc[nH]c2=S)cc1

- inhibition [2]: 10%
Compound: COc1cccc(OC)c1Cn1cc[nH]c1=S

- inhibition [2]: 15%
Compound: COc1ccc(Cn2cc[nH]c2=S)cc1OC

- IC50 [36]: 121 µM
Compound: Oc1ccc(Cn2cc[nH]c2=S)cc1C(F)(F)F

- IC50 [37]: 97 µM
Compound: S=c1[nH]ccn1Cc1cc(Cl)ccc1Cl
